ChEMBL document CHEMBL2086235, “A novel thiazolidine compound induces caspase-9 dependent apoptosis in cancer cells” (Bioorg Med Chem, 2012)
Activity calls are given as the source filed them. The calls are words filed in the database; no cut-off is given here.

Key:
MFE-296 = assay: Cytotoxicity against human MFE296 cells incubated for 72 hrs by SRB assay; format: functional, cell-based; settings: MFE-296, 72 h
Outline: (§1)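 Cells grown in DMEM with 10% FCS, 2 mM L-glutamine, NEAA and antibiotics at 37 °C, 5% CO2, then seeded at 1000–5000 cells/well and grown 24 h. Compounds were added from DMSO for 72 h, following NCI guidelines. Cells were fixed in cold 10% TCA for 1 h at 4 °C and stained with 0.4% SRB in 1% acetic acid for 10 min. Bound dye was dissolved in 10 mM Tris and absorbance read at 515 nm.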

HepG2 [1] = assay: Induction of apoptosis in human HepG2 cells assessed as cytochrome c release at 10 uM incubated for 48 hrs by immunostaining; format: functional, cell-based
Outline: (§2)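 After 48 h exposure, coverslip-grown cells fixed in 4% paraformaldehyde, permeabilized in ice-cold acetone, blocked in 3% BSA 1 h at 37 °C. Anti-cytochrome c monoclonal applied overnight at 4 °C, then FITC anti-mouse secondary 1 h at room temperature. Diffuse cytoplasmic staining scored by fluorescence microscopy.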

Huh-7 [2] = assay: Cell cycle arrest in human HuH7 cells assessed as subG1/G1 phase accumulation at 5 uM incubated for 12 hrs to 24 hrs by propidium iodide staining based flow cytometry; format: functional
Outline: (§3)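 Cells seeded 100,000-200,000 per dish, grown 24 h, then held a further day in starvation medium (1% FBS, 1% P/S, 1% NEAA in DMEM). Treated with compound or DMSO, harvested by trypsinization, fixed in ice-cold 70% ethanol at 4 °C. Stained 40 min at 37 °C in the dark with propidium iodide, RNase A and Triton X-100 in PBS. G1 = 2N, G2 = 4N; >4N cells gated out.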

FOCUS [3] = assay: Induction of apoptosis in human FOCUS cells assessed as DNA fragmentation at 10 uM incubated for 48 hrs by TUNEL assay; format: functional, cell-based
Outline: (§4)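 Cells grown overnight on coverslips, then exposed 48 h. Fixed in cold methanol; TUNEL done with an in situ cell death detection kit. Nuclei counterstained with Hoechst 33258 (3 μg/mL, 5 min, dark) and viewed by fluorescence microscopy.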

HepG2 [4] = assay: Cytotoxicity against human HepG2 cells incubated for 72 hrs by SRB assay; format: functional, cell-based; settings: HepG2, 72 h; outline: as §1
HepG2 [5] = assay: Increase in caspase-8 activation in human HepG2 cells at 10 uM incubated for 12 hrs in presence of 50 uM caspase-3 inhibitor z-DEVD-fmk by Caspase Glo assay; format: functional, cell-based
Outline: (§5)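 HepG2 pre-incubated 24 h at 37 °C with 50 μM of the named caspase inhibitor peptide or DMSO. Medium then replaced with fresh medium holding the same inhibitor plus compound. Caspase activity read by Caspase-Glo luminescence after 12 h. Values normalized to inhibitor-only wells without compound. Two independent experiments in duplicate; t-test.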

Huh-7 [6] = assay: Induction of caspase-3 cleavage in human HuH7 cells at 2.5 to 5 uM incubated for 6 to 24 hrs by Western blot; format: functional, cell-based
Outline: (§6)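 Huh7 treated with compound or DMSO for 6, 12 or 24 h. Lysates quantified by Bradford and heat-denatured. Blotted onto nitrocellulose and probed with antibodies to cleaved caspase-9, cleaved caspase-3 and caspase-8 (1:500, overnight at 4 °C). Bands quantified by densitometry and normalized to actin.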

Huh-7 [7] = assay: Induction of caspase-8 cleavage in human HuH7 cells at 2.5 to 5 uM incubated for 6 to 24 hrs by Western blot; format: functional, cell-based; outline: as §6
[8] = Cytotoxicity against human FOCUS cells incubated for 72 hrs by SRB assay; format: functional, cell-based; outline: as §1
Huh-7 [9] = assay: Cytotoxicity against human HuH7 cells incubated for 72 hrs by SRB assay; format: functional, cell-based; settings: Huh-7, 72 h; outline: as §1
Huh-7 [10] = assay: Induction of caspase-9 cleavage in human HuH7 cells at 2.5 to 5 uM incubated for 6 to 24 hrs by Western blot; format: functional, cell-based; outline: as §6
HepG2 [11] = assay: Increase in caspase-9 activation in human HepG2 cells at 10 uM incubated for 12 hrs in presence of caspase-8 inhibitor z-IETD-fmk by Caspase Glo assay; format: functional, cell-based; outline: as §5
CAMA-1 [12] = assay: Cytotoxicity against human CAMA1 cells incubated for 72 hrs by SRB assay; format: functional, cell-based; settings: CAMA-1, 72 h; outline: as §1
Huh-7 (Homo sapiens) [13] = assay: Induction of cell death in human Huh7 cells at 10 uM incubated for 72 hrs by real-time cell analysis
HCT-116 [14] = assay: Cytotoxicity against human HCT116 cells incubated for 72 hrs by SRB assay; format: functional, cell-based; settings: HCT-116, 72 h; outline: as §1
Huh-7 (Homo sapiens) [15] = assay: Induction of cell death in human Huh7 cells at 5 uM incubated for 72 hrs by real-time cell analysis
CAMA-1 [16] = assay: Induction of cell death in human CAMA1 cells at 0.02 uM incubated for 72 hrs by real-time cell analysis; format: functional, cell-based
Outline: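 Cells (1000-5000/well) on impedance plates monitored by real-time cell analysis. Treated about 24 h after seeding, in log phase, and followed 72 h against DMSO controls. Inhibition (%) = (1 − CI treated/CI DMSO) × 100. At least three repeats.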

FOCUS [17] = assay: Induction of apoptosis in human FOCUS cells assessed as cytochrome c release at 10 uM incubated for 48 hrs by immunostaining; format: functional, cell-based; outline: as §2
[18] = Cytotoxicity against human MV cells incubated for 72 hrs by SRB assay; format: functional, cell-based; outline: as §1
T47D = assay: Cytotoxicity against human T47D cells incubated for 72 hrs by SRB assay; format: functional, cell-based; outline: as §1
Huh-7 [19] = assay: Growth inhibition of human HuH7 cells incubated for 48 hrs by Giemsa staining; format: functional, cell-based
Outline: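 Cells grown overnight, compound added from DMSO solution, then incubated 48 h more. Attached cells stained with Giemsa and photographed; qualitative read-out.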

HepG2 [20] = assay: Increase in caspase-8 activation in human HepG2 cells at 10 uM incubated for 12 hrs in presence of 50 uM caspase-9 inhibitor z-LEHD-fmk by Caspase Glo assay; format: functional, cell-based; outline: as §5
Huh-7 [21] = assay: Induction of apoptosis in human HuH7 cells assessed as cytochrome c release at 10 uM incubated for 48 hrs by immunostaining; format: functional, cell-based; outline: as §2
Huh-7 [22] = assay: Induction of cell death in human HuH7 cells at 2.5 to 40 uM incubated for 72 hrs by SRB assay; format: functional, cell-based
Outline: (§7)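 Cells seeded and grown 24 h at 37 °C, then treated 72 h in triplicate. Fixed with cold 10% TCA 1 h at 4 °C, stained with 0.4% SRB in 1% acetic acid 10 min, washed in 1% acetic acid. Dye solubilized in 10 mM Tris base; absorbance read at 515 nm. Normalized to DMSO control and Tz; three independent experiments.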

Huh-7 [23] = assay: Induction of apoptosis in human HuH7 cells assessed as DNA fragmentation at 10 uM incubated for 48 hrs by TUNEL assay; format: functional, cell-based; outline: as §4
HepG2 [24] = assay: Increase in caspase-9 activation in human HepG2 cells at 10 uM incubated for 12 hrs by Caspase Glo assay; format: functional, cell-based
Outline: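 HepG2 pre-incubated 24 h at 37 °C with DMSO, then moved to fresh medium with compound. Caspase-9 activity read by Caspase-Glo after 12 h and normalized to untreated controls. Two independent experiments in duplicate.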

MCF7 [25] = assay: Cytotoxicity against human MCF7 cells incubated for 72 hrs by SRB assay; format: functional, cell-based; settings: MCF7, 72 h; outline: as §1
MCF7 [26] = assay: Induction of cell death in human MCF7 cells at 2.5 to 40 uM incubated for 72 hrs by SRB assay; format: functional, cell-based; outline: as §7
HCT-116 [27] = assay: Induction of cell death in human HCT116 cells at 2.5 to 40 uM incubated for 72 hrs by SRB assay; format: functional, cell-based; outline: as §7
[28] = Cell cycle arrest in human Mahlavu cells assessed as subG1/G1 phase accumulation at 5 uM incubated for 12 hrs to 24 hrs by propidium iodide staining based flow cytometry; format: functional; outline: as §3
BT-20 = assay: Cytotoxicity against human BT20 cells incubated for 72 hrs by SRB assay; format: functional, cell-based; settings: BT-20, 72 h; outline: as §1
HepG2 [29] = assay: Increase in caspase-9 activation in human HepG2 cells at 10 uM incubated for 12 hrs in presence of caspase-3 inhibitor z-DEVD-fmk by Caspase Glo assay; format: functional, cell-based; outline: as §5
HepG2 [30] = assay: Induction of apoptosis in human HepG2 cells assessed as DNA fragmentation at 10 uM incubated for 48 hrs by TUNEL assay; format: functional, cell-based; outline: as §4

## C#CC(=O)N1C(c2ccccc2)SC[C@H]1C(=O)OCC (mixture of isomers)
MFE-296
  IC50: 0.5 µM
HepG2 [1]
  Activity: Active
Huh-7 [2]
  Activity: Active
FOCUS [3]
  Activity: Active
HepG2 [4]
  IC50: 10 µM
HepG2 [5]
  Activity: inactive
Huh-7 [6]
  Activity: Active
Huh-7 [7]
  Activity: inactive
[8]
  IC50: 5.47 µM
Huh-7 [9]
  IC50: 5.3 µM
Huh-7 [10]
  Activity: Active
HepG2 [11]
  Activity: inactive
CAMA-1 [12]
  IC50: 0.01 µM
Huh-7 (Homo sapiens) [13]
  Activity: 100%
HCT-116 [14]
  IC50: 9.23 µM
Huh-7 (Homo sapiens) [15]
  Activity: 100%
CAMA-1 [16]
  Activity: inactive
FOCUS [17]
  Activity: Active
[18]
  IC50: 0.41 µM
T47D
  IC50: 7.62 µM
Huh-7 [19]
  growth inhibition (GI): Active
HepG2 [20]
  Activity: inactive
Huh-7 [21]
  Activity: Active
Huh-7 [22]
  Activity: Active
Huh-7 [23]
  Activity: Active
HepG2 [24]
  Activity: Active
MCF7 [25]
  IC50: 4.7 µM
MCF7 [26]
  Activity: Active
HCT-116 [27]
  Activity: Active
[28]
  Activity: Active
BT-20
  IC50: 1.6 µM
HepG2 [29]
  Activity: inactive
HepG2 [30]
  Activity: Active
